In the library only some 3.7% were active in any assay of this set; here they are far more common.
KCNK3 inh: human KCNK3 channel inhibition, primary screen. B-score at 10 µM. O14649. AID 602410. CHO-KCNK3 thallium flux, FluxOR fluorescence; stronger effect = lower value. 340,000 tested, 0.84% active;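 active means B-score under library mean minus 4 SD, starting fluorescence ratio at most library mean plus 5 SD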;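 further: more negative B-score means stronger inhibition of thallium flux through KCNK3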
Target sequence (O14649 whole entry, looked up): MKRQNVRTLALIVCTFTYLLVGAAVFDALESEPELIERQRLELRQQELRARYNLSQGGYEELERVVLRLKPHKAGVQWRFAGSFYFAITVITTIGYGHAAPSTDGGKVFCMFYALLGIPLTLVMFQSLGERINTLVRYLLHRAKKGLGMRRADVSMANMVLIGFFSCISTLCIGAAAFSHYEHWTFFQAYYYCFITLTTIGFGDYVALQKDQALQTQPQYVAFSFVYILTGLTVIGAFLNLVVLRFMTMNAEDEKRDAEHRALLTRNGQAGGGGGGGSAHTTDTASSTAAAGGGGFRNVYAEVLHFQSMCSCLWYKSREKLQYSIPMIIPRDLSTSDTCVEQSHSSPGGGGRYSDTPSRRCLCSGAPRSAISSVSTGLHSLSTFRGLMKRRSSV
Kir21 inh: Kir2.1 (mouse) channel inhibition; 310,000 tested, 0.85% active; B-score at 10 µM; P35561; HEK293-Kir2.1, FluxOR thallium flux fluorescence; stronger effect = lower value;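 active means fluorescence ratio B-score at or below minus 3 SD of library scores, with starting-brightness B-score within 2 SD, cut at about -4.2 in these data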;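 further: channel flux triggered by added potassium and thallium sulfate stimulus; B-score of peak minus minimum fluorescence over baseline after thallium stimulus; more negative B-score means stronger Kir2.1 block with less thallium influx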
KCNQ1 pot: human KCNQ1 channel potentiation or activation. CHO-K1 KCNQ1, thallium flux FluxOR fluorescence; stronger effect = higher value. B-score at 10 µM. 310,000 tested, 0.35% active. AID 2648;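 active means fluorescence ratio B-score, a plate-corrected score, at least three library SD, with initial intensity B-score within 5 SD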
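Assay system: CHO-K1 cells stably expressing KCNQ1. Medium: assay buffer for compound exposure, DMSO matched across wells. Timing: 37 °C overnight plating, 90-min dark dye load, 20-min compound pretreatment. Signal: kinetic FluxOR fluorescence, 10 s baseline plus 110 s post-stimulus.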
KCNK9 block: blocks the human KCNK9 two-pore domain potassium channel. Q9NPC2. HEK293 KCNK9, FluxOR thallium flux fluorescence; stronger effect = lower value. B-score at 10 µM. 310,000 tested, 1.2% active. AID 488922;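 active means ratio B-score over 3 SD below the library mean, with starting fluorescence within 5 SD of its mean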;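 further: negative B-score means less thallium flux so channel inhibition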
KCNQ1 block: human KCNQ1 channel inhibition; P51787; CHO-K1 KCNQ1, FluxOR thallium flux fluorescence; stronger effect = higher value; 310,000 tested, 1.3% active; B-score at 10 µM;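 active means compounds whose thallium flux B-score, printed positive for inhibition, exceeds three library SD while starting fluorescence stays within three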;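 further: channel opened by potassium depolarization with thallium stimulus after 20 min compound exposure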
hERG rescue: shields human hERG channel from block by proarrhythmic agents; CHO-hERG, FluxOR thallium flux, dofetilide IC70 present; activation (rescue from dofetilide block), less the hit threshold, % at 10 µM; Q12809; 310,000 tested, 0.51% active;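 active means activation above the mean of controls blocked by dofetilide plus 5 SD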;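 further: thallium influx through hERG after potassium depolarization seen as dye fluorescence rise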
KCNK9 block conf: human KCNK9 inhibitor confirmation | shares compounds with KCNK9 block | inhibition, % at 10 µM | 4,900 tested, 43% active | HEK293 KCNK9 cells, FluxOR thallium flux fluorescence;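 active means thallium signal inhibited by more than 5 SD of the compound-free buffer control wells, on both duplicate plates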;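 further: 0% = assay buffer control wells without compound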
Kir21 sel: selectivity of KCNK9 modulators against mouse Kir2.1; AID 492993; inhibition, % at 10 µM; 4,900 tested, 4% active; Kir2.1 cells, FluxOR thallium flux fluorescence; shares compounds with KCNK9 block;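 active means thallium signal drop more than 5 SD beyond the mean of the no-compound control wells, seen in both duplicate plates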;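 further: signal is fluorescence rise after thallium addition divided by baseline fluorescence; plate controls were assay buffer only for no effect and full block by chlorpromazine control for full effect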
HEK293 Tl ctr: second counter-screen for KCNK9 modulators: effect in non-induced cells | shares compounds with KCNK9 block | non-induced KCNK9-HEK293, FluxOR thallium flux | inhibition, % at 10 µM | 4,900 tested, 40% active | AID 492997;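 active means thallium signal drop beyond 5 SD of the untreated control mean, on both duplicate plates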;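 further: plate controls were buffer only IC0 wells for no effect and SID17386958 at its maximal inhibitory level for full effect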
* marks the source's active call; other numbers are inactive results; i = inactive; x = no result given.

SMILES | KCNK3 inh | Kir21 inh | KCNQ1 pot | KCNK9 block | KCNQ1 block | hERG rescue | KCNK9 block conf | Kir21 sel | HEK293 Tl ctr
O=S(=O)(c1ccccc1)N1N=C(c2cccs2)CC1c1ccc(Br)cc1 (stereo not drawn) | i | 0.11 | i | -13.4* | i | -10.8 | 37.0%* | i | 44.5%*
COC(=O)c1ccccc1NC(=O)CN(C)Cc1ccccc1 | i | -1.57 | i | -9.9* | i | -7.4 | 39.0%* | i | 38.5%*
COc1ccc(S(=O)(=O)NNC(=O)c2csc(-n3nc(C)cc3C(F)(F)F)n2)cc1OC | i | 0.52 | i | i | i | -3.5 | x | x | x
COc1ccccc1N(C(=O)NCc1ccccc1)C1=NCC(C)S1 (stereo not drawn) | i | -0.45 | i | i | i | -4.2 | i | i | i
O=C(N/N=C/c1ccccn1)c1cc(-c2ccc3ccccc3c2)n[nH]1 | i | -1.2 | i | -12.8* | i | -8.6 | 45.0%* | i | 31.0%*
O=C(CC12CC3CC(CC(C3)C1)C2)NC(=S)NCc1ccco1 | i | -0.01 | i | i | 6* | -25.8 | i | i | i
CN1c2ccccc2C2(C)CCCC3=Cc4cccc([N+](=O)[O-])c4OC312 (stereo not drawn) | i | -1.06 | i | -10.4* | i | -19.8 | 57.0%* | i | 35.0%*
CN(CC(=O)NC(=O)NCc1ccccc1)Cc1cccc(Cl)c1Cl | i | -2.02 | i | i | i | 0.1 | i | i | 22.0%*
Cc1ccc(NC2CCCN(C(=O)c3cn4cccc(C)c4n3)C2)cc1C (stereo not drawn) | i | -0.17 | i | i | i | -4.6 | i | i | i
COc1cccc(-c2nc(CS(=O)(=O)CC(=O)NCC(C)c3ccccc3)c(C)o2)c1 (stereo not drawn) | i | -1.58 | i | i | i | -11.8 | i | i | i
COc1ccc(NC(=O)c2oc3ccccc3c2NC(=O)c2ccco2)cc1 | i | 0.03 | i | -9.06* | i | -1.1 | i | i | i
O=C(NCc1ccccc1)C1=C[C@H](c2ccc(Br)cc2)C[C@H](OCCCCO)O1 | i | -0.47 | i | i | i | -8.6 | i | i | i
Cc1cc(C(=O)CSc2ccc(F)cc2)cc(C)c1OC(=S)N(C)C | i | 0.11 | i | i | i | -9.3 | i | i | 31.5%*
CCc1nc(SCC(=O)Nc2nnc(CC)s2)c2c(C)c(C)sc2n1 | i | 1.41 | i | i | i | -1.1 | x | x | x
CC1=C(C(=O)OC(C)C)C(c2cccc(F)c2)N2C(=O)C(C)SC2=N1 (stereo not drawn) | i | -0.61 | i | -12.6* | i | -14.3 | 55.5%* | i | 54.5%*
C/C(=C\c1ccccc1)C(=O)N1CCN(c2cccc(C(F)(F)F)c2)CC1 | i | 0.22 | i | i | i | -9.6 | i | i | i
C#CC(C)(O)C1CC(CC(=O)O)C1(C)C (stereo not drawn) | i | x | x | x | x | x | x | x | x
COc1ccc(-c2noc(CN3CCN(c4ccccc4F)CC3)n2)cc1OC | i | 4.64 | i | i | i | -8.1 | i | i | i
CC1CCC(CC(=O)O)(C(=O)O)CC1 (stereo not drawn) | i | x | x | x | x | x | x | x | x
COc1cc(NC(=O)Cn2cnc(S(=O)(=O)N3CCCC3)c2)cc(OC)c1OC | i | 0.1 | i | i | i | -4.0 | x | x | x
Cc1cc(Cl)ccc1OCCCC(=O)N1CCCc2ccccc21 | i | -2.97 | i | i | i | -10.3 | i | 67.0%* | i
O=C(NCCCN1CCOCC1)c1ccc(-c2ccc(Cl)cc2)o1 | i | 0.02 | i | i | i | -19.8 | x | x | x
CCCCCCCCNC(=O)/C(C#N)=C/c1ccc(SC)cc1 | i | -0.01 | i | i | i | -3.7 | i | i | i
CCNc1c2c3c(cccc3n(C)c1=O)C(=O)c1ccccc1-2 | x | -11.3 | i | i | i | -43.6 | x | x | x
CC(Oc1ccc(F)cc1F)C(=O)NNC(=S)NCC1CCCO1 (stereo not drawn) | i | -1.48 | i | i | i | -7.4 | x | x | x
SMILES | KCNK3 inh | Kir21 inh | KCNQ1 pot | KCNK9 block | KCNQ1 block | hERG rescue | KCNK9 block conf | Kir21 sel | HEK293 Tl ctr
Cc1[nH]nc(Nc2ccc(C(C)C)cc2)c1[N+](=O)[O-] | i | 0.42 | i | i | i | -0.1 | x | x | x
Cc1ccc(C)c(NC(=S)N2CCN(c3cccc(C(F)(F)F)c3)CC2)c1 | i | 0.01 | i | i | i | -3.9 | x | x | x
COc1ccc(C(=O)N2CCN(C3CCCCC3)CC2)cc1OC | i | -1.61 | i | i | i | -4.8 | x | x | x
CCCSc1ccc([C@H]2N[C@@](C)(C(=O)OC)[C@H]3C(=O)N(CC)C(=O)[C@@H]23)cc1 | i | x | x | x | x | x | x | x | x
COc1ccc(C(=O)CCC(=O)N2CCN(c3cc(C)ccc3C)CC2)cc1 | i | -1.54 | i | i | i | -2.5 | i | i | i
Cc1ccc2c(c1)CCCN2C(=O)CSc1ccccc1 | i | -3.35 | i | i | i | -10.9 | i | i | i
Cc1cccc(NC(=O)[C@H](Cc2ccccc2)NC(=O)[C@@H]2Cc3ccccc3CN2)c1 | i | 1.02 | i | i | i | -4.0 | x | x | x
CC[C@@H]1CCCCc2ccccc2[C@H](C(=O)C[C@H](O)CC(C)=O)OC1=O | i | x | x | x | x | x | x | x | x
C[C@H](NC(=O)c1nc[nH]c1C(=O)N1CCN(c2ccccc2)CC1)c1ccccc1 | i | x | x | x | x | x | x | x | x
CCOc1ccc(OCCOC(=O)C2CCN(S(=O)(=O)c3ccc(C)c(C)c3)CC2)cc1 | i | 0.59 | i | i | i | -12.7 | i | i | i
CC(C)c1cc(CN2CCN(CCC#N)CC2)cc(C(C)C)c1O | i | 1.24 | i | i | i | -2.2 | i | i | i
CCCCSc1cnn(-c2ccccc2)c(=O)c1SCCCC | i | 0.02 | i | -9.88* | 6* | -6.6 | 51.5%* | i | 47.5%*
